Results: paper PMC7978421 (Science Advances, 2021)

Legend:
hASF1A(1-156) = hASF1A(1-156) (Homo sapiens, UniProt Q9Y294); experiment: Isothermal titration calorimetry; assay type: binding
15N hASF1A(1-156) = 15N hASF1A(1-156) (Homo sapiens, UniProt Q9Y294); experiment: NMR 1H-15N SOFAST HMQC titration of 15N-hASF1A; assay type: binding
Method in brief: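 Uniformly 15N-labelled hASF1A(1-156) (M9, 15NH4Cl) at 40 μM in 50 mM tris-HCl pH 7.5, 0.1 mM EDTA, DSS, NaN3, protease inhibitors, 10% D2O. Spectra at 293 or 298 K, 600 MHz, with stepwise test compound additions. Δδ = √(ΔHN² + (0.17ΔN)²), normalised to saturation maximum. Kd fitted against total compound concentration for nine residues shifting >0.07 ppm; mean ± SD reported.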

ASF1 = settings: cited from earlier work
[1] = VP-ITC, 20°C, 50 mM tris-HCl pH 7.5, at least duplicate

Sequence of hASF1A(1-156) (Q9Y294 1-156): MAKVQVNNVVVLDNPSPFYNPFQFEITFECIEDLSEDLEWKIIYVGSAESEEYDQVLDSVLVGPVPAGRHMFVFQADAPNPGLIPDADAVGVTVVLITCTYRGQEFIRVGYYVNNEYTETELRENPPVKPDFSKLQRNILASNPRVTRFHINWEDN
Sequence of 15N hASF1A(1-156) (Q9Y294 1-156): as above

Compound | Kd (hASF1A(1-156)) [µM] | Affinities times lower than the P1 to P4 peptide series (hASF1A(1-156); ITC) [times] | N (ITC stoichiometry) (hASF1A(1-156); [1]) | ΔH (hASF1A(1-156); [1]) [kcal/mol] | −TΔS (hASF1A(1-156); [1]) [kcal/mol] | Kd (15N hASF1A(1-156)) [µM] | Exchange regime upon 15N-ASF1 titration (15N hASF1A(1-156); NMR titration, chemical shift variation of hASF1A residues) | Affinity for ASF1 (ASF1)
CC[C@H](C)[C@H](NC(=O)[C@H](CCCNC(=N)N)NC(=O)NC[C@H](CCC(N)=O)NC(=O)NC[C@H](CC(C)C)NC(=O)NC[C@H](CCCNC(=N)N)NC(=O)NC[C@H](Cc1ccc2ccccc2c1)NC(=O)[C@H](CCCCN)NC(=O)[C@H](CCC(=O)O)NC(C)=O)C(=O)N[C@@H](C)C(N)=O [C2] | 2.7 ± 0.6 | 10 to 80 | 1.0 ± 0.1 | -2.2 ± 0.1 | -4.8 ± 0.2 | 4 ± 1 | fast exchange rate | 
ASTEEKWARLARRIAGAGGVTLDGFG [ip4] |  |  |  |  |  |  |  | low nanomolar range
